Screening data: PubChem, several laboratories
FAK blocker: inhibitors of human focal adhesion kinase | AID 727 | biochemical FAK kinase activity assay | Q05397 | 97,000 compounds, 0.84% hits | inhibition, %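 (tested at 7 µM)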;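 also: 0% = DMSO and 100% = reference compound high control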
Target sequence (Q05397 whole entry, looked up): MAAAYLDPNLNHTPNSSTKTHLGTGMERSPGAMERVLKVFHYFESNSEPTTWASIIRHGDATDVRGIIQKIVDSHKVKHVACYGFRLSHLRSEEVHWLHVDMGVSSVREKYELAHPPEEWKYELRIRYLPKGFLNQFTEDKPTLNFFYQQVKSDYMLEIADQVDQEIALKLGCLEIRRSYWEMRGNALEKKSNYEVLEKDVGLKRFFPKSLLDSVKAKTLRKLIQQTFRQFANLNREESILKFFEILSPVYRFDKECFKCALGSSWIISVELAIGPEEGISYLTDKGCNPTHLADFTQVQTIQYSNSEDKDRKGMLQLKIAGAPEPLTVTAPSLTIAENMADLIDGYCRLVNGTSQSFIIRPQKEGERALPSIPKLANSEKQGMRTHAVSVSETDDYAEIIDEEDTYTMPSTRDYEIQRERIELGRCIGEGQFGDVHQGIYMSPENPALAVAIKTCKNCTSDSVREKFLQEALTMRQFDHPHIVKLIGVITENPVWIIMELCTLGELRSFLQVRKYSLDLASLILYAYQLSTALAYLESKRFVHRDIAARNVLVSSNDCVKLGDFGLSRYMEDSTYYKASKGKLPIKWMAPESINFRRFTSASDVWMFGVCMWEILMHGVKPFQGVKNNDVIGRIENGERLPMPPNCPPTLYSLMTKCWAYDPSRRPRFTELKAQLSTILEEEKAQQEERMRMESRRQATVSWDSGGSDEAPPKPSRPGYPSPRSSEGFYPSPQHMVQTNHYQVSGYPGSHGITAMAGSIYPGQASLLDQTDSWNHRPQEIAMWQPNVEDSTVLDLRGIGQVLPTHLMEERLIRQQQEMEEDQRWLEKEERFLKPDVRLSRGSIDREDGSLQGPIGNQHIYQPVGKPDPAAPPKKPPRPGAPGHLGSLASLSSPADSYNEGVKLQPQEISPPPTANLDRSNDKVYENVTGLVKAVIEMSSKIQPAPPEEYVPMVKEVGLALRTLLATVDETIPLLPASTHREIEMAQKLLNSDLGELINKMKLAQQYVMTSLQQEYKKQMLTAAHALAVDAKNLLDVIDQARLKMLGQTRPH
EphB4 antag: antagonists of human EphB4-ephrin-B2 interaction; P54760; AID 720; inhibition, % at 7 µM; 97,000 compounds, 0.15% hits; EphB4 LBD / TNYL-RAW-Alexa532 peptide, fluorescence polarization;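 active = inhibition above the screen-wide mean inhibition plus 3 SD, cut at about 15% in these data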;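 also: 0% = DMSO wells and 100% = excess unlabeled TNYL-RAW peptide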
DAT uptake mod: modulates human dopamine transporter uptake under cocaine. LLC-PK1 hDAT cells, [14C]-dopamine uptake with cocaine IC80; actives deviate in either direction. B-score at 10 µM. 110,000 compounds, 1.3% hits. AID 449768;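 active = Z score or B-score, a plate-position-corrected score, falls beyond the plate's 99.7% confidence bounds, in either direction; inactive = both scores lie inside the 99.7% bounds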;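 also: scored against the spread of the other compound wells on the same plate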
HIV Rev-RRE inh: inhibitors of HIV-1 Rev-RRE RNA interaction; P05866; Rev peptide-RRE RNA binding, FRET; inhibition, % at 8 µM; 97,000 compounds, 0.79% hits; AID 704;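 active = inhibition above the screen-wide mean plus 3 SD, cut at about 35% in these data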;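 also: 0% = median DMSO wells and 100% = median Neomycin B control wells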
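Test system – labelled RRE RNA duplex and labelled Rev peptide · Reagent – labelled Rev peptide · Doses – one concentration, 8 µM nominal · Incubation – 5 + 15 min at 25 °C · Signal – FRET fluorescence readout · Read-out basis – % inhibition of FRET ratio versus controls · Control set – DMSO wells as 0% and neomycin B wells as 100% inhibition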
PLK1 kinase inh: inhibitors of human PLK1 kinase; P53350; recombinant PLK1 kinase, TR-FRET peptide phosphorylation; inhibition, % at 10 µM; 97,000 compounds, 0.53% hits;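 active = inhibition of 50% or more in the single-concentration screen; inactive = inhibition below 50%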;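 also: 0% = DMSO max control and 100% = H-89 dihydrochloride min control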
Plk1 PBD FP: inhibitors of human Plk1 polo box domain binding; inhibition, %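 (tested at about 20 µM)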; 97,000 compounds, 0.13% hits; Plk1 PBD phosphopeptide binding, fluorescence polarization; in the data active = inhibition above about 34%, passing the limit was not always enough
FAK inh confirm: FAK (human) inhibition confirmed | shares compounds with FAK blocker | FAK kinase biochemical inhibition assay | inhibition, % at 7 µM | 750 compounds, 28% hits
An asterisk follows results filed as active. This is a sample that favours compounds with a hit; in the whole collection about 3.2% have one here. Rule as the data show it, unless noted: active = inhibition above about 19%; inactive = the rest.

How did CCOC(=O)CNC(=O)c1sc2ncnc(N3CCc4ccccc4C3)c2c1C do in these assays?
FAK blocker: 42.4*; EphB4 antag: 0.1; DAT uptake mod: 0.672; HIV Rev-RRE inh: 5.8; PLK1 kinase inh: -5.0; Plk1 PBD FP: 8.6; FAK inh confirm: 33.5*

How did COc1ccc(C(=O)NCc2nnc(SCC(=O)N3CCCCC3)o2)cc1OC do in these assays?
FAK blocker: -0.1; EphB4 antag: -1.4; DAT uptake mod: -0.486; HIV Rev-RRE inh: -2.1; PLK1 kinase inh: -3.0; Plk1 PBD FP: 4.2

Results for O=C1C(c2ccnc3ccccc23)=C(O)c2ccccc21 ?
FAK blocker: 31.3*; EphB4 antag: -4.3; DAT uptake mod: -0.00948; HIV Rev-RRE inh: 2.5; PLK1 kinase inh: -7.8; Plk1 PBD FP: -8.8; FAK inh confirm: 26.6*

Results for CCOC(=O)C1=C(C)OC(N)=C(C#N)C1C1CCCCC1 (stereo unspecified) ?
DAT uptake mod: -0.371

How did COc1ccccc1NC(=O)Cn1nnc(-c2ccccc2NC(=O)c2cccs2)n1 do in these assays?
FAK blocker: 20.9*; EphB4 antag: 2.0; DAT uptake mod: -1.16; HIV Rev-RRE inh: 4.4; PLK1 kinase inh: -3.0; Plk1 PBD FP: -10.3; FAK inh confirm: 13.1

What do the screens show for `CC(=O)n1cc([C@@H]2C=C(C(=O)N3CCOCC3)O[C@H](OCCCCO)C2)c2ccccc21`?
DAT uptake mod: 1.15

Results for N#C[C@H]1[C@H](c2ccccc2)[C@](C#N)(C(=O)c2ccccc2)[C@@H]2C=Cc3ccccc3N21 ?
FAK blocker: 9.6; EphB4 antag: 7.0; HIV Rev-RRE inh: 18.5; PLK1 kinase inh: -16.9; Plk1 PBD FP: -3.1

How did CCOC(=O)c1sc(C)c2c1NC1(CCCCC1)NC2=O do in these assays?
FAK blocker: -0.5; EphB4 antag: -5.0; DAT uptake mod: 0.0711; HIV Rev-RRE inh: 5.5; PLK1 kinase inh: -9.8; Plk1 PBD FP: -0.8

Results for O=c1oc2ccccc2n1CCn1c2ccccc2c2nc3ccccc3nc21 ?
FAK blocker: 29.7*; EphB4 antag: 0.5; DAT uptake mod: -0.00251; HIV Rev-RRE inh: 1.8; PLK1 kinase inh: -8.1; Plk1 PBD FP: 6.8; FAK inh confirm: 45.6*

What do the screens show for `CCOC(=O)C1=C(c2ccccc2)OC(N)=C(C#N)C1C1CCCCC1` (stereo unspecified)?
FAK blocker: 23.9*; EphB4 antag: -7.8; DAT uptake mod: -1.65*; HIV Rev-RRE inh: 15.7; PLK1 kinase inh: -5.9; Plk1 PBD FP: -13.2; FAK inh confirm: 21.3*

What do the screens show for `CCC(CC)C(=O)Nc1c(C)n(C)n(-c2ccccc2)c1=O`?
FAK blocker: 0.5; EphB4 antag: -6.5; DAT uptake mod: -0.0604; HIV Rev-RRE inh: 5.8; PLK1 kinase inh: -11.9; Plk1 PBD FP: 28.5

What do the screens show for `COC(=O)C1=C(C(=O)OC)[C@@H]2Nc3ccccc3[C@@]23C[C@@H](C(=O)OC)N(C(=O)C2CCC2)C3=N1`?
DAT uptake mod: 0.661

Results for CCN1CCc2nc(NC(=O)Cc3ccc4c(c3)OCCO4)sc2C1 ?
FAK blocker: 7.7; EphB4 antag: 1.9; DAT uptake mod: 0.0119; HIV Rev-RRE inh: 11.1; PLK1 kinase inh: 2.5; Plk1 PBD FP: 2.4

How did CCOC(=O)CC(Nc1nc(N2CCOCC2)nc(N2CCOCC2)n1)c1ccccc1Cl (stereo unspecified) do in these assays?
FAK blocker: -7.8; EphB4 antag: -5.7; DAT uptake mod: -0.397; HIV Rev-RRE inh: 1.2; PLK1 kinase inh: 0.3; Plk1 PBD FP: -11.1

Results for Cn1c(SCc2ccon2)nc2ccccc2c1=O ?
FAK blocker: 22.7*; EphB4 antag: 0.1; DAT uptake mod: -0.247; HIV Rev-RRE inh: 5.3; PLK1 kinase inh: -2.6; Plk1 PBD FP: 12.3; FAK inh confirm: 6.4

How did NC(=O)C1CCN(CC(=O)Nc2ccccn2)CC1 do in these assays?
FAK blocker: 2.6; EphB4 antag: 1.1; HIV Rev-RRE inh: 11.2; PLK1 kinase inh: -8.5; Plk1 PBD FP: -5.7

Results for COC(=O)c1ccccc1NC(=O)CSc1nnc(-c2cccnc2)n1C ?
FAK blocker: -1.6; EphB4 antag: 7.8; DAT uptake mod: 1.08; HIV Rev-RRE inh: 5.9; PLK1 kinase inh: 8.8; Plk1 PBD FP: 22.5
